Screening data from PubChem.
HTR2A ag = mouse HTR2A agonism via beta-arrestin recruitment | 360,000 tested, 0.66% active | CHO-K1 mHTR2A beta-arrestin complementation, luminescence; percent of 30 µM serotonin response | activation, % at 7.6 µM | P35363;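 active means activation above a run cutoff, the mean activation of all tested compounds plus 3 SD, cut at about 14% in these data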
MC4R barr agon = activates human MC4R beta-arrestin recruitment | AID 540308 | U2OS MC4R beta-arrestin complementation, luminescence; percent of melanotan II response, DMSO zero | activation, % at 8.9 µM | P32245 | 360,000 tested, 0.98% active;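 active means activation above a per-plate cutoff, the mean activation of sample wells on that plate plus 3 SD, cut at about 8% in these data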
PREPL inhibitor = human PREPL enzyme inhibition; 320,000 tested, 0.68% active; AID 2751; Q4J6C6; recombinant PREPL, fluorescence polarization activity-based probe; inhibition, % at 5.96 µM; in the data active means inhibition above about 43%
Hep lipid drop = modulators of hepatic lipid droplet formation; inhibition, % at 6.5 µM; 240,000 tested, 0.4% active; AML12 mouse hepatocytes, oleate lipid droplets, BODIPY imaging;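 active means lipid droplet intensity inhibited by at least 50%, with more than 500 cells counted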
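Assay system: AML12 mouse liver cells | Compound dosing: One dose, 6.5 µM compound | Read-out basis: Droplet intensity reduction, % inhibition | Measured by: Fluorescence imaging, 20x objective, two fields per well | Schedule: Overnight treatment with compound plus oleate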
NTR1 ag = activates human neurotensin receptor 1; P30989; NTR1-U2OS beta-arrestin-GFP spot imaging, agonist mode; activation, % at 20 µM; 330,000 tested, 0.17% active;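 active means activation at or above 40% of the spot to cytoplasm intensity ratio, with at least 20 cells analyzed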
Target sequence (P30989 whole entry, looked up): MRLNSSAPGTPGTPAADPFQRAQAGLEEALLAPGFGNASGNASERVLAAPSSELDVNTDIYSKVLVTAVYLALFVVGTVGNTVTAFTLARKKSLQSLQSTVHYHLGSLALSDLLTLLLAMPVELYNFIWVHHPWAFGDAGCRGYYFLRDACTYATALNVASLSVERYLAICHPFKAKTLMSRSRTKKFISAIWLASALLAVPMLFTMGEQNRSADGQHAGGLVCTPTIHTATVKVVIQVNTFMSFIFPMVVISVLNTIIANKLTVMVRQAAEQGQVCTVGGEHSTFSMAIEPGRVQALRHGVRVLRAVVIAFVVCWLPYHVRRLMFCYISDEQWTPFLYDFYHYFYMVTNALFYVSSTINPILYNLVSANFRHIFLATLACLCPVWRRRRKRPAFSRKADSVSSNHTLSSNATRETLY
MC4R antag cAMP = antagonists of human melanocortin 4 receptor (MC4R). P32245. MC4R-expressing cells, MTII-stimulated cAMP, LANCE TR-FRET. inhibition, % at 6.5 µM. 360,000 tested, 0.48% active;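 active means inhibition above its plate's cutoff, the mean of tested wells on that plate plus 3 SD, cut at about 29% in these data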
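Material: human MC4R-expressing U2OS cells. Probe or stimulus: Melanotan II challenge. Dosing: 6.5 µM single dose. Times: 30-min compound, 1-h challenge, 1-h detection, room temperature. Technique: TR-FRET with Eu-cAMP and labeled anti-cAMP, 671 nm. Replication: singlicate.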
U2OS cAMP counter = counter-screen for MC4R antagonists: nonselective cAMP signaling inhibitors; 1,600 tested, 26% active; parental U2OS, forskolin cAMP, LANCE TR-FRET; shares compounds with MC4R antag cAMP; inhibition, % at 6.5 µM;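 active means mean inhibition over triplicates above the low-control well mean plus 3 SD, set per campaign, cut at about 13% in these data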;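 further: signal is single emission at 671 nm which falls as cellular cAMP rises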
MC4R antag conf = human MC4R cAMP antagonism confirmation. shares compounds with MC4R antag cAMP. 1,600 tested, 27% active. inhibition, % at 6.5 µM. MC4R-expressing cells, MTII-stimulated cAMP, TR-FRET; in the data active means inhibition above about 29%
Each line names hits and unclear results; the compound was inactive in the other large screens (follow-up assays come after a bar, where shown). Most compounds without a hit are left out; they make up all but 2.7% or so of the library.

Cc1cccc(NC(=O)CCN2C(=O)c3cccc([N+](=O)[O-])c3C2=O)c1	MC4R antag cAMP 31.4 | U2OS cAMP counter 16.1 | MC4R antag conf 28.7
N#CCCC(CCC#N)(CCC#N)c1cc[n+](CCc2ccccn2)cc1	none (no result: Hep lipid drop)
Nc1c(N)c2ccccc2oc1=O	none
CC(=O)OC1CCC2(C)C(CCC3C4CC=C(C(C)=O)C4(C)OC(=O)CC32)C1 (configuration not stated)	MC4R antag cAMP 42.5 (no result: PREPL inhibitor, Hep lipid drop, NTR1 ag) | U2OS cAMP counter 31.1 | MC4R antag conf inactive
Cn1c(=O)[nH]c(=O)c2c1nc(Br)n2CC(O)COc1ccc(Cl)cc1 (configuration not stated)	MC4R antag cAMP 31 | U2OS cAMP counter inactive | MC4R antag conf inactive
COc1ccc(N2CCN(C(=O)NCc3ccc(OC)c(Cl)c3)CC2)cc1	MC4R antag cAMP 31 | U2OS cAMP counter inactive | MC4R antag conf inactive
Cn1c(=O)n(CC(=O)NCC2CCCO2)c(=O)c2c3c(sc21)CCCC3 (configuration not stated)	none
COC(=O)c1cc(C(=O)NCc2ccccc2)c(=O)[nH]c1C	MC4R antag cAMP 30 | U2OS cAMP counter inactive | MC4R antag conf inactive
COC(=O)c1sc(N)c(C(=O)OC)c1COC(=O)CNS(=O)(=O)c1ccc(C)c(C)c1	MC4R antag cAMP 31.6 | U2OS cAMP counter inactive | MC4R antag conf inactive
COC(=O)COc1ccc(S(=O)(=O)N2CCN(c3ccc(OC)cc3)CC2)cc1	MC4R antag cAMP 30.1 | U2OS cAMP counter 17.9 | MC4R antag conf 46.4
CCOC(=O)C1=C(c2ccccc2)NC(=O)NC1c1cc(Cl)c(O)c(OC)c1 (configuration not stated)	none
Cn1nc(C(=O)OCC(=O)Nc2ccccc2OC(F)F)c2ccccc2c1=O	none (no result: Hep lipid drop)
O=C(O)c1ccc(/C=C2\COc3ccccc3C2=O)cc1	MC4R antag cAMP 36.2 | U2OS cAMP counter inactive | MC4R antag conf inactive
CN(C(=O)CSc1nc2sc3c(c2c(=O)n1C)CCC3)C1CCS(=O)(=O)C1 (configuration not stated)	none (no result: Hep lipid drop)
Cc1ccc(C)c(NC(=O)c2sc(Cl)nc2-c2ccccc2)c1	MC4R antag cAMP 36.9 | U2OS cAMP counter 15.2 | MC4R antag conf 32.2
CC1(C)CC(N=Cc2c(O)n(Cc3ccc4c(c3)OCO4)c(=O)c3ccccc23)CC(C)(C)N1	none
COCCn1c(SCC(=O)c2c(N)n(C3CC3)c(=O)[nH]c2=O)nnc1-c1cccc(C)c1	none (no result: Hep lipid drop)
CCC1=NN(S(=O)(=O)c2ccc(C)cc2)C(O)(C(F)(F)F)C1 (configuration not stated)	MC4R antag cAMP 29.1 | U2OS cAMP counter inactive | MC4R antag conf inactive
COC(=O)COc1ccc2cc(-c3ccc(OC)cc3)c(=O)oc2c1	MC4R antag cAMP 38.8 | U2OS cAMP counter 26.1 | MC4R antag conf 41.9
CC1(c2nc3ccccc3[nH]2)c2ccccc2C(=O)N1Cc1ccccc1 (configuration not stated)	none (no result: MC4R barr agon, PREPL inhibitor, Hep lipid drop, NTR1 ag, MC4R antag cAMP)
COc1ccc(/C=C2\C(=O)N(c3c(Cl)cc(Cl)cc3Cl)N=C2NC(=O)c2cccc([N+](=O)[O-])c2)cc1	MC4R antag cAMP 32 (no result: NTR1 ag) | U2OS cAMP counter inactive | MC4R antag conf inactive
O=C(Cn1ncc(Cl)c(Cl)c1=O)NC1CCCCC1	MC4R antag cAMP 47.2 (no result: Hep lipid drop) | U2OS cAMP counter 28.9 | MC4R antag conf 72.0
Cc1nc(/C(=N/O)C(N)=O)cs1	none
O=C1C=CC(=O)N1Cc1ccncc1	none (no result: PREPL inhibitor, Hep lipid drop, NTR1 ag)
CC(C)Nc1ncnc2c1ncn2[C@H]1CN(Cc2ccc(Cl)cc2)C[C@@H](CO)O1	none (no result: PREPL inhibitor, Hep lipid drop, NTR1 ag)
COCCNC(=O)CCc1c(C)nc2nc(-c3cc(OC)cc(OC)c3)nn2c1C	MC4R antag cAMP 29 | U2OS cAMP counter inactive | MC4R antag conf inactive
